Source: PubChem
Most compounds without a hit are left out; they make up all but 1.8% or so of the library.
CHRM5 agonist – agonists of human muscarinic M5 receptor (CHRM5). P08912. CHO-K1 hM5 cells, Fluo-8 calcium fluorescence; 0% DMSO wells, 100% maximal acetylcholine response. activation, % at 3 µM. hit rate 0.19% among 360,000. AID 624037;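 active = activation above the run's mean over test compounds plus 3 SD, cut at about 23% in these data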;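 also: signal is peak over basal fluorescence ratio across the kinetic read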
Target sequence (P08912 whole entry, looked up): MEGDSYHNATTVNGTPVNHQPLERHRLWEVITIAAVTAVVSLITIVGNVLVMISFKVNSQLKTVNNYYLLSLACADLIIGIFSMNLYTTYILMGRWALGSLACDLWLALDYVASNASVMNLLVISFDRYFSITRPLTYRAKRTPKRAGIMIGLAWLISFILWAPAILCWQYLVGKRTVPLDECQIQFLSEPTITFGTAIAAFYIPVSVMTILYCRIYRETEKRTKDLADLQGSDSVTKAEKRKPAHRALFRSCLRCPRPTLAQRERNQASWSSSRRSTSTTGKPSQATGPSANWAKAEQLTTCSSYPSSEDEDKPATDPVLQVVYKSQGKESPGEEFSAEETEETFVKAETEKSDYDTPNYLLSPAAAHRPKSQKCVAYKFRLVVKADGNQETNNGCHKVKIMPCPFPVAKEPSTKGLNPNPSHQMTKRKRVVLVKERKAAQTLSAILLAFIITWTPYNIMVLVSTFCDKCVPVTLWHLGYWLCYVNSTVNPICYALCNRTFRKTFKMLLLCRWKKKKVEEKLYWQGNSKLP
CHRM4 PAM – CHRM4 positive allosteric modulation. AID 624126. P08173. CHO-K1 hM4/Gqi5, Fluo-8 calcium fluorescence, ACh EC20; 0% = ACh EC20, 100% = maximal ACh. hit rate 0.4% among 360,000. activation, % at 3 µM;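 active = activation above its plate's cutoff, the mean activation of sample wells plus 3 SD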
CHRM4 antagonist – CHRM4 antagonism in calcium assay | inhibition, % at 3 µM | hit rate 0.73% among 360,000 | P08173 | AID 624125 | CHO-hM4 cells, ACh EC80, Fluo-8 calcium fluorescence;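 active = inhibition above its plate's cutoff, the mean inhibition of sample wells plus 3 SD, cut at about 27% in these data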
M4 ag – agonists of human muscarinic M4 receptor (CHRM4) | hit rate 0.14% among 360,000 | activation, % at 3 µM | CHO-K1 hM4/Gqi5, Fluo-8 calcium fluorescence; vehicle 0%, full acetylcholine response 100% | P08173;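 active = activation above the run mean over all test wells plus 3 SD, cut at about 32% in these data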;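 also: peak over basal fluorescence ratio per well then scaled between controls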
CHRM5 antagonist – CHRM5 antagonism in calcium assay. P08912. CHO-hM5 cells, Fluo-8 calcium fluorescence, ACh EC80. inhibition, % at 3 µM. hit rate 0.59% among 360,000. AID 624040;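 active = inhibition above a per-plate cutoff, the mean of that plate's test compounds plus 3 SD, cut at about 27% in these data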
CHRM5 PAM – CHRM5 positive allosteric modulation; AID 624038; activation, % at 3 µM; hit rate 0.3% among 360,000; CHO-K1 hM5, Fluo-8 calcium, ACh EC20 PAM; 0% = ACh EC20, 100% = ACh EC100; P08912;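 active = activation above the run cutoff, the mean activation of all test compounds plus 3 SD, cut at about 18% in these data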
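Assay system: CHO-K1 hM5 cells / Incubation: Fluo-8 loading 80 min at 37 °C plus 30 min room temperature / Technique: Fluo-8 calcium dye fluorescence, kinetic read / Repeats: single replicate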
Of the large screens only hits and unclear results are named; the others gave an inactive call.

Cc1sc2ncnc(N3CCC(C(=O)Nc4ccc(OC(F)F)c(Cl)c4)CC3)c2c1C	none
COc1ccc(C2=Nc3ccccc3N(C(=O)c3ccc(C)cc3)C2C(=O)Nc2c(C)cccc2C)cc1 (configuration not stated)	none
Cc1sc2ncnc(N3CCC(C(=O)Nc4ccc(Cl)c(Cl)c4)CC3)c2c1C	CHRM4 PAM 22.6
CCCCN(C)c1c(C)nc2ccc(C(=O)NCc3ccc4c(c3)OCO4)cn12	none
COc1cccc(C2SCC(=O)N2c2ccc(Cl)cc2)c1OC (configuration not stated)	CHRM4 antagonist 59, CHRM5 antagonist 28
CCN1CCN(Cc2ccc(NC(=O)Nc3ccccc3)cc2)CC1	none
CCC(O)(CCN1CCCCC1)c1ccccc1 (configuration not stated)	CHRM4 antagonist 33
CC(C)C(C)N(Cc1cccc(C(=O)O)c1)C(=O)c1ccc2ccccc2n1 (configuration not stated)	CHRM5 PAM 22
CC(=O)Oc1ccc(Cn2c(C)c(C(=O)NC3CC3)sc2=O)cc1	none
Cc1cc(NC(=O)CS(=O)c2cn(Cc3cccc(Cl)c3)c3ccccc23)no1 (configuration not stated)	none
Cc1cccc2sc(N(CCCN(C)C)C(=O)c3ccco3)nc12	CHRM4 antagonist 72.9, CHRM5 antagonist 49.0
CN(CC(=O)Nc1cccc(F)c1)C(=O)CCC1CCCCC1	CHRM4 PAM 17.8
CC(=O)c1cccc(-c2ccnc3c2CC(C(=O)Nc2ccc(C(C)C)cc2)O3)c1 (configuration not stated)	none
CCN(CC)CCCN(C(=O)c1ccc(Br)cc1)c1nc(-c2ccc(OC)cc2)cs1	CHRM4 PAM 46.5
CCCCN(C)c1c(C)nc2ccc(C(=O)Nc3cc(-c4ccccc4)ccc3OC)cn12	none
O=C(N/N=C/c1c(Nc2cccc(C(F)(F)F)c2)nc2ccccn2c1=O)c1ccccc1[N+](=O)[O-]	none
CN(C)c1ccc(/C=C/c2ccc3ccccc3n2)cc1	none
Cc1ccc([C@@H]2[C@@H]3C(=O)N(C)C(=O)[C@@H]3[C@]3(C)C(=O)N(Cc4ccccc4)CC(=O)N23)o1	CHRM5 PAM 21.8
Cc1ccccc1C(=O)OC1CCN(C)CC1	none
CCOC(=O)C1CCN(C(=O)c2ccc(OC3CCN(C(=O)COC)CC3)cc2)CC1	CHRM4 PAM 20
CCN1CCN(Cc2ccc(NC(=O)c3ccc(C)c(NC(=O)c4ccnnc4)c3)cc2C(F)(F)F)CC1	none
COC(=O)CSc1ncnc2c1sc1nc(N3CCOCC3)c3c(c12)CCCC3	none
COc1cccc(NC(=O)C2CC(=O)N(Cc3ccco3)C2)c1 (configuration not stated)	CHRM4 PAM 21.4
COc1ccc(C2=NOC(Cn3nc(C(=O)NCc4ccccc4OC)cc3-c3ccccc3)C2)cc1 (configuration not stated)	CHRM4 antagonist 30
Cc1sc2ncnc(N3CCC(C(=O)NNC(=O)COc4ccc(Cl)cc4)CC3)c2c1C	none
Cc1ccccc1Cn1c(C)c(C(=O)NCCC#N)sc1=O	none
N#Cc1c(-c2ccccc2Cl)cc(C2CC2)nc1N	CHRM5 agonist 56, M4 ag 62
O=C(Nc1ccc(F)cc1)C(c1cc2ccccc2o1)N1CCN(c2ccncc2)CC1 (configuration not stated)	none
Cc1nn(CC(=O)N2CCN(c3ccccc3)CC2)c(C)c1[N+](=O)[O-]	CHRM4 antagonist 37
O=C(c1ccc(Cl)c(Cl)c1)N1CCC(=O)N([C@H](COCc2ccc(Cl)cc2)Cc2ccccc2)CC1	none
COc1ccc(NC(=O)/C(C#N)=C/C=C/c2ccco2)cc1	CHRM5 PAM 23.7
Cc1cc(/C=C2/SC(=S)N(c3cccc(Cl)c3)C2=O)c(C)n1-c1cccnc1	CHRM4 antagonist 33.5
Fc1ccc2[nH]c3c(N4CCN(c5ccccc5)CC4)ncnc3c2c1	CHRM4 antagonist 38, CHRM5 antagonist 50
CCCc1nc2ccc(C)cn2c1Cc1cccc(F)c1	none
CN1CCS/C1=C/C=C1\SC(=S)N(CC(=O)O)C1=O	CHRM5 agonist 31
Cc1ccc(NC2=NCC(=O)N2Cc2ccc3c(c2)OCO3)c(C)c1	none
CC(=O)Nc1cc(-c2ccc(S(C)(=O)=O)cc2)cn2c(-c3ccc(F)c(Cl)c3)cnc12	none
CN(c1ccccc1)S(=O)(=O)c1cccc(NC(=O)CSc2nnc(N)s2)c1	none
O=C(CCc1nnc2n(Cc3ccc(Cl)cc3)c(=O)c3ccccc3n12)NCCN1CCCC1	none
Cc1ccc(NC(=O)c2snc3ccc(Cl)cc23)cc1C	CHRM5 antagonist 31
CCc1ccc(CNc2ccc3c(c2)ncn3C(C)(C)C)cc1	none
Cc1nc2c(OCc3ccc(C#N)cc3)cccn2c1N(C)C(=O)CCC1CCCC1	none
Cn1nnnc1SCCNCc1cc(Cl)ccc1OCc1ccccc1	none
O=C1/C(=C/c2ccc(N3CCOCC3)o2)SC(=Nc2ccccc2)N1CCc1c[nH]c2ccccc12	CHRM4 antagonist 42.2
Cn1c(N)c(-c2ccccc2)c2ccc([N+](=O)[O-])cc2c1=O	M4 ag 55.9
CCC(C)[C@H](NC(=O)N1CC(=O)Nc2ccccc21)C(=O)N1CCC[C@@H]1C(=O)O (some centres not stated)	none
CSc1ccc(S(=O)(=O)N(CC(=O)NN=C2CCN(C)CC2)c2ccc(C)cc2)cc1	CHRM5 PAM 23.0
CCC(=O)Nc1ccc2c(c1)OC[C@@H](C)N(Cc1cccc(F)c1)C[C@@H](C)[C@@H](OC)CN(C)C2=O	none
Cc1cc(C)n(-c2ccc(C(=O)Nc3cccc([N+](=O)[O-])c3)cc2)n1	CHRM5 antagonist 27.3
COc1ccc(NC(=O)C2(C)CCCN(C(C)C)C2)cc1F (configuration not stated)	none
O=c1ccc2cccc([N+](=O)[O-])c2[nH]1	none
CCc1noc(N)c1C(=O)Nc1ccc(F)c(Cl)c1	CHRM5 PAM 21.8
Cc1ccccc1-c1cnc(C(O)c2ccc(-c3ccccc3)cc2)[nH]1 (configuration not stated)	none
CCN(CC)c1ccc(/C=C/c2cc(-c3ccccc3)c3ccccc3n2)cc1	CHRM4 antagonist 30.8
COc1ccc(-c2csc(NC(=O)c3c(OC)cccc3OC)n2)cc1	none
Oc1ccc(Cl)cc1Cc1cc(Cl)ccc1O	CHRM4 antagonist 27
COc1ccccc1CN1CCC(CNS(=O)(=O)c2cc(-c3cc(C)no3)ccc2OC)CC1	CHRM4 antagonist 32.0
CCCCSc1nc(NCc2ccco2)c2c3c(sc2n1)COC(C)(C)C3	none
